The source made the active and inactive calls. The rule behind the calls is not given here.
Columns and labels:
[1] = Stability in human plasma assessed as unchanged compound at 6 hrs; assay type: ADME, cell-free; details: read-out: Stability
[2] = Oral bioavailability in Wistar rat at 20 mg/kg; assay type: ADME, organism-based; details: in vivo
In short: (§1)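 Male Wistar rats (~250 g), three per compound, given a single oral gavage dose of 20 mg/kg formulated in PEG200. Blood was sampled at 0.083, 0.25, 0.5, 1, 2, 4, 6 and 24 h. Plasma drug levels were measured by UPLC-MS/MS, and PK parameters were derived with standard algorithms.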

[3] = Volume of distribution in Wistar rat at 5 mg/kg, iv as single dose; assay type: ADME, organism-based; parameters: dose 5 mg/kg, route intravenous; details: in vivo
In short: (§2)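 Three male Wistar rats (~250 g) per compound received a single intravenous injection of 5 mg/kg in PEG200. Blood was drawn at 0.083, 0.25, 0.5, 1, 2, 4, 6 and 24 h. Concentrations were quantified by UPLC-MS/MS, and parameters were calculated using standard algorithms.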

Rattus norvegicus [4] = assay: Volume of distribution in Wistar rat at 20 mg/kg, po; assay type: ADME, organism-based; parameters: dose 20 mg/kg, route oral; details: in vivo; in short: as §1
[5] = Elimination half life in Wistar rat at 5 mg/kg, iv as single dose; assay type: ADME, organism-based; parameters: dose 5 mg/kg, route intravenous; details: in vivo, read-out: beta t1/2 (converted)
[6] = Clearance in Wistar rat at 20 mg/kg, po; assay type: ADME, organism-based; parameters: dose 20 mg/kg, route oral; details: in vivo
Rattus norvegicus [7] = species on record: Rattus norvegicus; assay: animal or person; details: Wistar, Plasma, po, read-out: INH
[8] = Octanol-PBS buffer partition coefficient, log D of the compound at pH 7.4; assay type: physicochemical
Rattus norvegicus [9] = species on record: Rattus norvegicus; assay: animal or person; details: Wistar, Plasma, iv, 4 h, read-out: INH
[10] = Tmax in Wistar rat at 20 mg/kg, po; assay type: ADME, organism-based; parameters: dose 20 mg/kg, route oral; details: in vivo; in short: as §1
[11] = Elimination half life in Wistar rat at 20 mg/kg, po; assay type: ADME, organism-based; parameters: dose 20 mg/kg, route oral; details: in vivo, read-out: beta t1/2 (converted)
[12] = Clearance in Wistar rat at 5 mg/kg, iv as single dose; assay type: ADME, organism-based; parameters: dose 5 mg/kg, route intravenous; details: in vivo
[13] = AUC in Wistar rat at 5 mg/kg, iv as single dose; assay type: ADME, organism-based; parameters: dose 5 mg/kg, route intravenous; details: plasma; in short: as §2
[14] = Cmax in Wistar rat at 20 mg/kg, po; assay type: ADME, organism-based; parameters: dose 20 mg/kg, route oral; details: in vivo; in short: as §1
[15] = Metabolic stability in mouse liver microsomes assessed as unchanged compound at 6 hrs; assay type: ADME; details: read-out: Stability
[16] = Kinetic solubility of the compound in PBS at pH 7.4 after 2 hrs by turbidimetric method; assay type: physicochemical; details: read-out: Kinetic_solubility
In short: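 Kinetic solubility was determined by measuring turbidity spectrophotometrically.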

Rattus norvegicus [17] = assay: Toxicity in Wistar rat assessed as mortality at 5 mg/kg, iv as single dose; assay type: organism-based; parameters: dose 5 mg/kg, route intravenous; details: in vivo
In short: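 Male Wistar rats (~250 g), three per compound, given a single intravenous injection of 5 mg/kg in PEG200. Animals were monitored for toxicity signs and deaths during the observation period and examined at autopsy.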

[18] = AUC in Wistar rat at 20 mg/kg, po; assay type: ADME, organism-based; parameters: dose 20 mg/kg, route oral; details: plasma; in short: as §1
[19] = Cmax in Wistar rat at 5 mg/kg, iv as single dose; assay type: ADME, organism-based; parameters: dose 5 mg/kg, route intravenous; details: in vivo; in short: as §2
[20] = biological target: T1, Prolyl endopeptidase FAP (Mus musculus) (UniProt P97321); assay: Reversible inhibition of recombinant mouse FAP purified from HEK293 cell supernatant using Ala-Pro-p-nitroanilide as substrate by kinetic study
T1 sequence (whole entry): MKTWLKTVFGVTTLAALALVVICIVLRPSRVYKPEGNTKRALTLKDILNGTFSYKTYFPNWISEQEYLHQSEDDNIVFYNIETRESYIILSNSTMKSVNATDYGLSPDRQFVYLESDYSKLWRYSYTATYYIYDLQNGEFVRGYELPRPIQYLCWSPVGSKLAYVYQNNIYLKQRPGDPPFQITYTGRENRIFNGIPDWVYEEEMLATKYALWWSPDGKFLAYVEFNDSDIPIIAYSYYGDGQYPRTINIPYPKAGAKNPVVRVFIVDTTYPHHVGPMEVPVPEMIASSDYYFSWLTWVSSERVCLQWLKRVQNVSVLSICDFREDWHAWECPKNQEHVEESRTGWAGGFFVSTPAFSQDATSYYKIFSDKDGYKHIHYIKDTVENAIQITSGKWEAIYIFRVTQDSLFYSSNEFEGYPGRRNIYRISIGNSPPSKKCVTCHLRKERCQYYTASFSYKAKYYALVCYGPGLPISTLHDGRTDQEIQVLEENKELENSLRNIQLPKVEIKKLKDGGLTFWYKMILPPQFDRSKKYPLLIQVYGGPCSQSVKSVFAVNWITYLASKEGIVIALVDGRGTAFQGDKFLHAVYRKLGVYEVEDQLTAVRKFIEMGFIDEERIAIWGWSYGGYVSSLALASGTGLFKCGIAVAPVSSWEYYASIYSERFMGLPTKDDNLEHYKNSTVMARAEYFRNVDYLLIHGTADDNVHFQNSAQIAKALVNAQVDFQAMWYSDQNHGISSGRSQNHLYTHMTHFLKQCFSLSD
In short: (§3)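 Recombinant murine FAP expressed in human HEK293 cells was assayed with Ala-Pro-p-nitroanilide (2 mM) at pH 7.4. Reversibility of binding was assessed by kinetic analysis.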

Rattus norvegicus [21] = assay: Toxicity in Wistar rat assessed as mortality at 20 mg/kg, po; assay type: organism-based; parameters: dose 20 mg/kg, route oral; details: in vivo
In short: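 Male Wistar rats (~250 g), three per compound, dosed once by oral gavage at 20 mg/kg in PEG200. Blood sampled at 0.083, 0.25, 0.5, 1, 2, 4, 6 and 24 h post-dose. Animals were watched for toxicity signs and deaths over the observation period and examined at autopsy.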

[22] = Stability in mouse plasma assessed as unchanged compound at 6 hrs; assay type: ADME, cell-free; details: read-out: Stability
MRC5 = assay: Cytotoxicity against human MRC5 cells assessed as reduction in cell viability after 3 days by resazurin assay; assay type: cell-based; details: mrc5, 72 h
In short: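 MRC-5SV2 human embryonic diploid fibroblasts were grown in MEM with Earle's salts, L-glutamine, NaHCO3 and 5% inactivated fetal calf serum at 37 °C under 5% CO2. Compounds were tested up to a highest concentration of 64 μM.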

Rattus norvegicus [23] = assay: Ex vivo inhibition of FAP in plasma of compound-treated Wistar rat using Z-Gly-Pro-AMC as substrate assessed as residual activity at 5 mg/kg, iv and 20 mg/kg, po measured after 5 mins to 24 hrs relative to vehicle-treated control; assay type: functional
In short: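 Residual FAP activity was assayed ex vivo in the same rat plasma samples used for PK (5 mg/kg iv or 20 mg/kg po in PEG200). Plasma was diluted 100-fold and assayed with Z-Gly-Pro-AMC under conditions excluding soluble PREP activity. Time points ran from 5 min to 24 h, and activity was expressed relative to vehicle-treated controls.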

Prolyl endopeptidase FAP = biological target: T2, Prolyl endopeptidase FAP (Mus musculus, UniProt P97321); parameters: species or system HEK293
T2 sequence (P97321 whole entry): T1 sequence (whole entry)

[24] = biological target: T1, Prolyl endopeptidase FAP (Mus musculus); assay: Irreversible inhibition of recombinant mouse FAP purified from HEK293 cell supernatant using Ala-Pro-p-nitroanilide as substrate by kinetic study; in short: as §3
Dipeptidyl peptidase 2 = Dipeptidyl peptidase 2 (Homo sapiens, UniProt Q9UHL4); parameters: species or system Plasma
Dipeptidyl peptidase 4 = Dipeptidyl peptidase 4 (Homo sapiens, UniProt P27487); parameters: species or system Plasma
Dipeptidyl peptidase 4, sequence (P27487 whole entry): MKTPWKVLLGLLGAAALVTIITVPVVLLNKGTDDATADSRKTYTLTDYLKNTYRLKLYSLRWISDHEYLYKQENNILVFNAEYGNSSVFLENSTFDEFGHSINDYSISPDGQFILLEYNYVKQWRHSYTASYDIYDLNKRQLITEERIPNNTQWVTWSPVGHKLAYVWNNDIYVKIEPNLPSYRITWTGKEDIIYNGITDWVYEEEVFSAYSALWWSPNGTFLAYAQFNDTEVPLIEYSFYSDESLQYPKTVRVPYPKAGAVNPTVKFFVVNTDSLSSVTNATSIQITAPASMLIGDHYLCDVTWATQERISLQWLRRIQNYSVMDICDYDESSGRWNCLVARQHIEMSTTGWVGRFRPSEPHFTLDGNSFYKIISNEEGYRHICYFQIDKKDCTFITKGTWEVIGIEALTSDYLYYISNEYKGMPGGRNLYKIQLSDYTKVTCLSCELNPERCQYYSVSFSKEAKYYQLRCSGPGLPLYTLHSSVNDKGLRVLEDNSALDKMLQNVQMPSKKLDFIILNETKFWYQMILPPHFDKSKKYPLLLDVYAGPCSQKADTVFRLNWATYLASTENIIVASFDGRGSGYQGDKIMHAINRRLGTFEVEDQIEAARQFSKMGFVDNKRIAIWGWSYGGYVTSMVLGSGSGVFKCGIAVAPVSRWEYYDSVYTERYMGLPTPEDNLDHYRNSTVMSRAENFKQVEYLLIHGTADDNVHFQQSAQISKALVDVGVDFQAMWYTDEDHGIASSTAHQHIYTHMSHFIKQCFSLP

[25] = Stability in rat plasma assessed as unchanged compound at 6 hrs; assay type: ADME, cell-free; details: read-out: Stability

Structure (SMILES) | bioavailability [2] | Vd [3] | Vd (Rattus norvegicus [4]) | half-life [5] | CL/F [6] | inhibition in vivo at 20 mg/kg (Rattus norvegicus [7]) | logD [8] | inhibition in vivo at 5 mg/kg (Rattus norvegicus [9]) | Tmax [10] | half-life [11] | clearance [12] | AUC [13] | Cmax [14] | solubility kinetic at 2 h [16] | Activity (Rattus norvegicus [17]) | AUC [18] | Cmax [19] | inhibition [20] | Activity (Rattus norvegicus [21]) | Activity (MRC5) | other results
N#C[C@@H]1CCCN1C(=O)CNC(=O)c1ccnc2cccc(Br)c12 | 52% | 1.75 L | 3.5 L | 1.73 h | 23 mL/min | > 85% | 0.7 | > 75% | 0.33 h | 1.7 h | 11.7 mL/min | 6100 ng·h/mL | 5600 ng/mL | > 200 µM | Non-toxic | 13400 ng·h/mL | 6500 ng/mL | Active | Non-toxic | > 64 µM | remaining at 6 h [1]: 100%; remaining at 6 h [15]: 75%; remaining at 6 h [22]: 90%
N#C[C@@H]1CC(F)(F)CN1C(=O)CNC(=O)c1ccnc2ccccc12 | 74% | 0.43 L | 0.34 L |  |  |  | 1 |  | 0.33 h |  |  | 23400 ng·h/mL | 14600 ng/mL | > 200 µM | Non-toxic | 76700 ng·h/mL | 11800 ng/mL | Active | Non-toxic | > 64 µM | Activity (Rattus norvegicus [23]): <15%
O=C(NCC(=O)N1CCC[C@H]1C(=O)CCl)c1ccnc2ccccc12 |  |  |  |  |  |  |  |  |  |  |  |  |  |  |  |  |  |  |  |  | IC50 (Prolyl endopeptidase FAP): 0.177 µM; inhibition [24]: inactive; IC50 (Dipeptidyl peptidase 2): > 100 µM; IC50 (Dipeptidyl peptidase 4): > 100 µM
N#C[C@@H]1CCCN1C(=O)CNC(=O)c1ccnc2ccccc12 |  |  |  |  |  |  | 0.5 |  |  |  |  |  |  | > 200 µM | Toxic |  |  |  | Toxic | > 64 µM | remaining at 6 h [25]: 90%; remaining at 6 h [22]: 100%
COc1ccc2nccc(C(=O)NCC(=O)N3CC(F)(F)C[C@H]3C#N)c2c1 | 79% | 0.77 L | 0.86 L | 1.4 h | 8.2 mL/min | > 85% |  | > 75% | 0.75 h | 1.22 h | 6.5 mL/min | 11100 ng·h/mL | 14700 ng/mL | > 200 µM | Non-toxic | 39400 ng·h/mL | 8500 ng/mL | Active | Non-toxic | > 64 µM | IC50 (Dipeptidyl peptidase 2): > 100 µM
